Two molecules from ChEMBL document CHEMBL1125291, “New 8-(trifluoromethyl)-substituted quinolones. The benefits of the 8-fluoro group with reduced phototoxic risk” (1992) can be followed below.

SMILES strings stand for the structures. Converted amounts (≈) assume the structure as drawn.

The species entered for one assay is Mus musculus. Description: Days of the first positive reaction in […] mice. In kind it is functional.
Conditions: not given
The gist of the method: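 Phototoxic skin reaction test in depilated female CD-1 mice. A single oral dose (gavage) or subcutaneous dose was given, followed 1 h later by 3 h of UVA exposure (320–400 nm). The regimen was repeated for up to 4 consecutive days, with initial doses of 30, 100 and 300 mg/kg. PTD50 was derived by the probit method. The first day of positive reaction and the no-effect dose were taken from the raw data.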
With `CC1(CN)CCN(c2c(F)cc3c(=O)c(C(=O)O)cn(C4CC4)c3c2F)C1` (centres undefined), the “Day of first positve reaction” value is listed as 1.

Consider `C[C@@H]1CN(c2c(F)cc3c(=O)c(C(=O)O)cn(C4CC4)c3c2F)CCN1`, for which the “Day of first positve reaction” value is reported as 4.

The species named for the next assay is Mus musculus. Description: Number of mice which show positive phototoxic reaction in 5 mice. It counts as functional.
Conditions: not given
`CC1(CN)CCN(c2c(F)cc3c(=O)c(C(=O)O)cn(C4CC4)c3c2F)C1` (centres undefined): the “No. of pos rxns” value worked out at 5.

On to `C[C@@H]1CN(c2c(F)cc3c(=O)c(C(=O)O)cn(C4CC4)c3c2F)CCN1`, for which the “No. of pos rxns” value came to 1.

In a further assay the test system is Escherichia coli. Kind of assay: In vivo efficacy in mouse protection test in Escherichia coli Vogel administered by subcutaneous injection. As to conditions: Escherichia coli, sc; read-out: PD50. In kind it is functional. The gist of the method:
(§1)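 Acute lethal systemic infections in female Charles River CD-1 mice. A single dose was given at challenge, orally by gavage or by subcutaneous injection. PD50 (median protective dose, mg/kg) was determined.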
In the case of `CC1(CN)CCN(c2c(F)cc3c(=O)c(C(=O)O)cn(C4CC4)c3c2F)C1` (centres undefined), the ED50 is 3 mg/kg.

For `C[C@@H]1CN(c2c(F)cc3c(=O)c(C(=O)O)cn(C4CC4)c3c2F)CCN1`, the ED50 was determined as 0.2 mg/kg.

The next assay relates to Escherichia coli. Kind of assay: In vivo efficacy in mouse protection test in Escherichia coli Vogel dose administered orally by gavage. It counts as functional. The conditions noted are these: Escherichia coli, po; read-out: PD50. The procedure, abridged:
as §1
Regarding `CC1(CN)CCN(c2c(F)cc3c(=O)c(C(=O)O)cn(C4CC4)c3c2F)C1` (centres undefined), the ED50 worked out at 1.8 mg/kg.

As for `C[C@@H]1CN(c2c(F)cc3c(=O)c(C(=O)O)cn(C4CC4)c3c2F)CCN1`, the ED50 was found to be 0.7 mg/kg.

Another assay has as its system Escherichia coli. Description: Minimum inhibitory concentration (MIC) against gram negative bacteria Escherichia coli H-560. It counts as functional. As to conditions: Escherichia coli; read-out: MIC. The gist of the method:
(§2)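 MICs were determined by standard broth microtitration against 11 Gram-positive and Gram-negative organisms, in µg/mL. Values come from duplicate or triplicate experiments and are accurate to ±50%.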
The MIC is the least concentration at which growth counts as inhibited. Turning to `CC1(CN)CCN(c2c(F)cc3c(=O)c(C(=O)O)cn(C4CC4)c3c2F)C1` (centres undefined), the MIC amounted to 0.006 µg/mL (≈ 0.0159 µM).

Regarding `C[C@@H]1CN(c2c(F)cc3c(=O)c(C(=O)O)cn(C4CC4)c3c2F)CCN1`, the MIC stood at 0.1 µg/mL (≈ 0.275 µM).

A further assay relates to Escherichia coli. Kind of assay: Minimum inhibitory concentration (MIC) against gram negative bacteria Escherichia coli Vogel. In kind it is functional. The conditions noted are these: Escherichia coli; read-out: MIC. The procedure, abridged: as §2
Regarding `CC1(CN)CCN(c2c(F)cc3c(=O)c(C(=O)O)cn(C4CC4)c3c2F)C1` (centres undefined), the MIC was found to be 0.013 µg/mL (≈ 0.0344 µM).

With `C[C@@H]1CN(c2c(F)cc3c(=O)c(C(=O)O)cn(C4CC4)c3c2F)CCN1`, the MIC worked out at 0.025 µg/mL (≈ 0.0688 µM).

The test system of another assay is Enterobacter cloacae. Description: Minimum inhibitory concentration (MIC) against gram negative bacteria Enterobacter cloacae MA-2646. In kind it is functional.
Conditions: not given
The molecule `CC1(CN)CCN(c2c(F)cc3c(=O)c(C(=O)O)cn(C4CC4)c3c2F)C1` (centres undefined) showed an MIC of 0.013 µg/mL (≈ 0.0344 µM).

For `C[C@@H]1CN(c2c(F)cc3c(=O)c(C(=O)O)cn(C4CC4)c3c2F)CCN1`, the MIC was 0.025 µg/mL (≈ 0.0688 µM).

In a further assay the test system is Klebsiella pneumoniae. Description: Minimum inhibitory concentration (MIC) against gram negative bacteria Klebsiella pneumoniae MGH-2. It counts as functional. As to conditions: Klebsiella pneumoniae; read-out: MIC. The procedure, abridged:
as §2
In the case of `CC1(CN)CCN(c2c(F)cc3c(=O)c(C(=O)O)cn(C4CC4)c3c2F)C1` (centres undefined), the MIC stood at 0.025 µg/mL (≈ 0.0662 µM).

As to `C[C@@H]1CN(c2c(F)cc3c(=O)c(C(=O)O)cn(C4CC4)c3c2F)CCN1`, the MIC came out at 0.025 µg/mL (≈ 0.0688 µM).

The species entered for another assay is Mus musculus. Kind of assay: Dose required to induce phototoxic reaction in 50% of mice by probit method at different dosage forms. In kind it is functional.
Conditions: not given
`CC1(CN)CCN(c2c(F)cc3c(=O)c(C(=O)O)cn(C4CC4)c3c2F)C1` (centres undefined) returned a PTD50 of less than 30 mg/kg.

In turn, `C[C@@H]1CN(c2c(F)cc3c(=O)c(C(=O)O)cn(C4CC4)c3c2F)CCN1` showed a PTD50 of 43 mg/kg.

The species named for a further assay is Mus musculus. Kind of assay: Dose which has no effect to induce phototoxic reaction in 50% of mice by probit method. It counts as functional.
Conditions: not given
The molecule `CC1(CN)CCN(c2c(F)cc3c(=O)c(C(=O)O)cn(C4CC4)c3c2F)C1` (centres undefined) registered a No effect dose of less than 30 mg/kg.

On to `C[C@@H]1CN(c2c(F)cc3c(=O)c(C(=O)O)cn(C4CC4)c3c2F)CCN1`, for which the No effect dose is less than 30 mg/kg.

The next assay has as its system Mus musculus. Description: Maximum tolerance dose was measured for phototoxic skin reaction by po administration. In kind it is functional.
Conditions: not given
By MTD is commonly meant the largest dose that counted as tolerated. High values mean a wide tolerated range, low ones a narrow tolerated range. Turning to `CC1(CN)CCN(c2c(F)cc3c(=O)c(C(=O)O)cn(C4CC4)c3c2F)C1` (centres undefined), the maximum tolerated dose (MTD) came out at 30 mg/kg.

`C[C@@H]1CN(c2c(F)cc3c(=O)c(C(=O)O)cn(C4CC4)c3c2F)CCN1` came in with an MTD of 30 mg/kg.

System in a further assay: not listed separately
Description: Minimum inhibitory concentration (MIC) against gram negative bacteria Prot. rettgeri M-1771. It counts as functional, Providencia rettgeri. The conditions noted are these: Providencia rettgeri; read-out: MIC. The gist of the method:
as §2
Turning to `CC1(CN)CCN(c2c(F)cc3c(=O)c(C(=O)O)cn(C4CC4)c3c2F)C1` (centres undefined), the MIC is 0.05 µg/mL (≈ 0.132 µM).

For `C[C@@H]1CN(c2c(F)cc3c(=O)c(C(=O)O)cn(C4CC4)c3c2F)CCN1`, the MIC amounted to 0.1 µg/mL (≈ 0.275 µM).

The test system of the next assay is Pseudomonas aeruginosa. Kind of assay: Minimum inhibitory concentration (MIC) against gram negative bacteria Pseudomonas aeruginosa UI-18. In kind it is functional. The conditions noted are these: Pseudomonas aeruginosa; read-out: MIC. The procedure, abridged:
as §2
Turning to `CC1(CN)CCN(c2c(F)cc3c(=O)c(C(=O)O)cn(C4CC4)c3c2F)C1` (centres undefined), the MIC was 0.4 µg/mL (≈ 1.06 µM).

Take `C[C@@H]1CN(c2c(F)cc3c(=O)c(C(=O)O)cn(C4CC4)c3c2F)CCN1`: the MIC stood at 0.4 µg/mL (≈ 1.1 µM).

The test system of the next assay is Streptococcus pyogenes. Kind of assay: In vivo efficacy (s.c.) against Streptococcus pyogenes C-203 in mouse protection test. It counts as functional. The conditions noted are these: Streptococcus pyogenes, sc; read-out: PD50. The gist of the method:
as §1
Turning to `C[C@@H]1CN(c2c(F)cc3c(=O)c(C(=O)O)cn(C4CC4)c3c2F)CCN1`, the ED50 stood at 7.2 mg/kg.

Another assay deals with Streptococcus pyogenes. Description: In vivo efficacy (orally) against Streptococcus pyogenes C-203 in mouse protection test. In kind it is functional. As to conditions: Streptococcus pyogenes, po; read-out: PD50. The gist of the method:
as §1
With `C[C@@H]1CN(c2c(F)cc3c(=O)c(C(=O)O)cn(C4CC4)c3c2F)CCN1`, the ED50 came out at 14 mg/kg.

The test system of another assay is Staphylococcus aureus. Description: Minimum inhibitory concentration (MIC) against gram positive bacteria Staphylococcus aureus H-228. It counts as functional. The conditions noted are these: Staphylococcus aureus; read-out: MIC. The gist of the method: as §2
In the case of `CC1(CN)CCN(c2c(F)cc3c(=O)c(C(=O)O)cn(C4CC4)c3c2F)C1` (centres undefined), the MIC is 0.013 µg/mL (≈ 0.0344 µM).

`C[C@@H]1CN(c2c(F)cc3c(=O)c(C(=O)O)cn(C4CC4)c3c2F)CCN1`: the MIC was 0.2 µg/mL (≈ 0.55 µM).

The next assay relates to Staphylococcus aureus. Kind of assay: Minimum inhibitory concentration (MIC) against gram positive bacteria Staphylococcus aureus UC-76. In kind it is functional. As to conditions: Staphylococcus aureus; read-out: MIC. The gist of the method:
as §2
With `C[C@@H]1CN(c2c(F)cc3c(=O)c(C(=O)O)cn(C4CC4)c3c2F)CCN1`, the MIC amounted to 0.1 µg/mL (≈ 0.275 µM).

The subject of a further assay is Enterococcus faecalis. Description: Minimum inhibitory concentration (MIC) against gram positive bacteria Streptococcus faecalis MGH-2. In kind it is functional. The conditions noted are these: Enterococcus faecalis; read-out: MIC. The gist of the method: as §2
As to `CC1(CN)CCN(c2c(F)cc3c(=O)c(C(=O)O)cn(C4CC4)c3c2F)C1` (centres undefined), the MIC was 0.006 µg/mL (≈ 0.0159 µM).

As for `C[C@@H]1CN(c2c(F)cc3c(=O)c(C(=O)O)cn(C4CC4)c3c2F)CCN1`, the MIC stood at 0.4 µg/mL (≈ 1.1 µM).

The test system of another assay is Streptococcus pneumoniae. Kind of assay: Minimum inhibitory concentration (MIC) against gram positive bacteria Streptococcus pneumoniae SV-1. In kind it is functional. The conditions noted are these: Streptococcus pneumoniae; read-out: MIC. The gist of the method:
as §2
As to `CC1(CN)CCN(c2c(F)cc3c(=O)c(C(=O)O)cn(C4CC4)c3c2F)C1` (centres undefined), the MIC is 0.003 µg/mL (≈ 0.00795 µM).

Consider `C[C@@H]1CN(c2c(F)cc3c(=O)c(C(=O)O)cn(C4CC4)c3c2F)CCN1`, for which the MIC stood at 0.4 µg/mL (≈ 1.1 µM).

A further assay concerns Streptococcus pyogenes. Kind of assay: Minimum inhibitory concentration (MIC) against gram positive bacteria Streptococcus pyogenes C-203. In kind it is functional. As to conditions: Streptococcus pyogenes; read-out: MIC. The procedure, abridged: as §2
In the case of `CC1(CN)CCN(c2c(F)cc3c(=O)c(C(=O)O)cn(C4CC4)c3c2F)C1` (centres undefined), the MIC worked out at 0.003 µg/mL (≈ 0.00795 µM).

In the case of `C[C@@H]1CN(c2c(F)cc3c(=O)c(C(=O)O)cn(C4CC4)c3c2F)CCN1`, the MIC came out at 0.2 µg/mL (≈ 0.55 µM).

The test system of another assay is Streptococcus pneumoniae. Description: In vivo efficacy (s.c.) against Streptococcus pneumoniae SV-1 in mouse protection test. In kind it is functional. As to conditions: Streptococcus pneumoniae, sc; read-out: PD50. The gist of the method: as §1
Turning to `CC1(CN)CCN(c2c(F)cc3c(=O)c(C(=O)O)cn(C4CC4)c3c2F)C1` (centres undefined), the ED50 was 0.3 mg/kg.

The next assay has as its system Streptococcus pneumoniae. Description: In vivo efficacy (orally) against Streptococcus pneumoniae SV-1 in mouse protection test. The conditions noted are these: Streptococcus pneumoniae, po; read-out: PD50. In kind it is functional. The gist of the method: as §1
On to `CC1(CN)CCN(c2c(F)cc3c(=O)c(C(=O)O)cn(C4CC4)c3c2F)C1` (centres undefined), for which the ED50 is 1.2 mg/kg.
